Source: ChEMBL document CHEMBL1139993, “Synthesis of sialic acid derivatives as ligands for the myelin-associated glycoprotein (MAG)” (Bioorg Med Chem, 2007)

The compounds below were run against T1, Myelin-associated glycoprotein (Homo sapiens) (UniProt P20916) (assay: Inhibition of MAG N-terminal three domains expressed in CHO cells at 20 mM).
T1 sequence (whole entry): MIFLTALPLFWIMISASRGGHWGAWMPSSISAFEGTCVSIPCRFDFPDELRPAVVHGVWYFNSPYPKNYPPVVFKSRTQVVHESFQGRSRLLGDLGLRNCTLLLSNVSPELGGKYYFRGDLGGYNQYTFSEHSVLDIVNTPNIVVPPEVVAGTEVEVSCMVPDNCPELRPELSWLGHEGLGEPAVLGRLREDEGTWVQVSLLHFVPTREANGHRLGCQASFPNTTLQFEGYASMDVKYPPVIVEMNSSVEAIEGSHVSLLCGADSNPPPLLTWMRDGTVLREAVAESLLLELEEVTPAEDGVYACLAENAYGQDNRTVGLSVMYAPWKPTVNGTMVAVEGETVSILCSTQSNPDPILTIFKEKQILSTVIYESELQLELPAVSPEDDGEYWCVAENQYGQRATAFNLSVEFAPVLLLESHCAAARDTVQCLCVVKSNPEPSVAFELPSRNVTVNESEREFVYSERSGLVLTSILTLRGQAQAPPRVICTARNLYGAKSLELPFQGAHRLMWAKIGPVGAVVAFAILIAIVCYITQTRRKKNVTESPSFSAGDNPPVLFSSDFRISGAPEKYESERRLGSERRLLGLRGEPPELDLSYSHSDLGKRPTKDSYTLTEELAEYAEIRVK

Row | Compound | inhibition [%]
1 | CC(=O)N[C@H]1[C@H]([C@@H](O)[C@H](O)CO)O[C@](OCc2ccccc2)(C(=O)O)C[C@@H]1O | < 50

Each compound was assayed against T1, Myelin-associated glycoprotein (Homo sapiens) (assay: Inhibition of MAG N-terminal three domains expressed in CHO cells relative to Gal-beta-(1-3)-GalNAc-OSE).
Type: cell-based
Summary of the method: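 Fc-MAG_d1–3 fusion (N-terminal three MAG domains plus human IgG Fc) was expressed in CHO cells and protein A-agarose purified, then precomplexed with alkaline phosphatase-labelled anti-Fc antibody. It was added to plates with immobilized Neu5Ac plus inhibitor, incubated overnight at 4 °C, and washed. Bound protein was read as initial rate of fluorescein release from fluorescein diphosphate. IC50 was taken from at least eight concentrations.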

Row | Compound | Activity
2 | CC(=O)N[C@H]1[C@H]([C@@H](O)[C@H](O)CNC(=O)c2ccc(Cl)cc2)O[C@@](OCc2ccccc2)(C(=O)O)C[C@@H]1O | 1070
3 | CCCCCCCCCC(=O)NC[C@@H](O)[C@H](O)[C@@H]1O[C@@](OCc2ccccc2)(C(=O)O)C[C@H](O)[C@H]1NC(C)=O | 12
4 | CC(=O)N[C@H]1[C@H]([C@@H](O)[C@H](O)CNC(=O)c2cc(=O)[nH]c(=O)[nH]2)O[C@@](OCc2ccccc2)(C(=O)O)C[C@@H]1O | 6.7
5 | CC(=O)N[C@H]1[C@H]([C@@H](O)[C@H](O)CNC(=O)c2ccc(Cl)c(Cl)c2)O[C@@](OCc2ccccc2)(C(=O)O)C[C@@H]1O | 690
6 | CC(=O)N[C@H]1[C@H]([C@@H](O)[C@H](O)CN=[N+]=[N-])O[C@@](OCc2ccccc2)(C(=O)O)C[C@@H]1O | 0.05
7 | CCCCCC(=O)NC[C@@H](O)[C@H](O)[C@@H]1O[C@@](OCc2ccccc2)(C(=O)O)C[C@H](O)[C@H]1NC(C)=O | 12
8 | CC(=O)N[C@H]1[C@H]([C@@H](O)[C@H](O)CNC(=O)c2ccccc2)O[C@@](OCc2ccccc2)(C(=O)O)C[C@@H]1O | 690
9 | CC(=O)N[C@@H]1[C@@H]([C@@H](O)[C@H](O)CNC(=O)c2ccc(C)cc2)O[C@@](OCc2ccccc2)(C(=O)O)C[C@@H]1O | 806
10 | COc1ccc(C(=O)NC[C@@H](O)[C@H](O)[C@@H]2O[C@@](OCc3ccccc3)(C(=O)O)C[C@H](O)[C@H]2NC(C)=O)cc1 | 290
11 | CC(=O)N[C@H]1[C@H]([C@@H](O)[C@H](O)CNC(=O)c2ccc([N+](=O)[O-])cc2)O[C@@](OCc2ccccc2)(C(=O)O)C[C@@H]1O | 414
12 | CC(=O)N[C@H]1[C@H]([C@@H](O)[C@H](O)CNC(=O)c2cccc(Cl)c2)O[C@@](OCc2ccccc2)(C(=O)O)C[C@@H]1O | 483
13 | CC(=O)N[C@H]1[C@H]([C@@H](O)[C@H](O)CNC(=O)c2ccc(Cl)cc2Cl)O[C@@](OCc2ccccc2)(C(=O)O)C[C@@H]1O | 35
14 | CCCC(=O)NC[C@@H](O)[C@H](O)[C@@H]1O[C@@](OCc2ccccc2)(C(=O)O)C[C@H](O)[C@H]1NC(C)=O | 8.6
15 | CC(=O)N[C@H]1[C@@H]([C@H](O)[C@H](O)CNC(=O)c2ccc(-c3ccccc3)cc2)O[C@@](OCc2ccccc2)(C(=O)O)C[C@@H]1O | 191
16 | CC(=O)N[C@H]1[C@H]([C@@H](O)[C@H](O)CO)O[C@@](OCc2ccccc2)(C(=O)O)C[C@@H]1O | 0.62
17 | CC(=O)N[C@H]1[C@H]([C@@H](O)[C@H](O)COCc2ccccc2)O[C@@](OCc2ccccc2)(C(=O)O)C[C@@H]1O | 2.8
18 | CC(=O)N[C@H]1[C@H]([C@@H](O)[C@H](O)CNC(=O)c2ccc(C(F)(F)F)cc2)O[C@@](OCc2ccccc2)(C(=O)O)C[C@@H]1O | 207
19 | CC(=O)N[C@H]1[C@@H]([C@H](O)[C@H](O)CNC(=O)c2ccccc2-c2ccccc2)O[C@@](OCc2ccccc2)(C(=O)O)C[C@@H]1O | 75
